Measured values taken from ChEMBL document CHEMBL1137629, “Antiproliferative effect of dihydroxyacetone on Trypanosoma brucei bloodstream forms: cell cycle progression, subcellular alterations, and cell death” (Antimicrob Agents Chemother, 2007).
Active and inactive are the calls of the source. The calls are words filed in the database; no cut-off is given here.

What was measured:
Trypanosoma brucei [1] = assay: Effect on cell cycle of Trypanosoma brucei bloodstream form assessed as DNA content at 3 mM after 24 hrs using propidium iodide staining by FACS analysis; assay type: functional
Method in brief: (§1)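 T. brucei bloodstream forms (MITat 1.2, strain EATRO 427), axenic culture at 37°C, 5% CO₂. Treated 24 h. At least 5 × 10⁵ cells washed in PBS, lysed hypotonically 30 min at room temperature in 10 mM phosphate buffer pH 7.4 with 6 μM digitonin. Nuclei stained with propidium iodide (10 μg/ml final) and analysed by flow cytometry for G₁/S/G₂ distribution and degraded DNA.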

Trypanosoma brucei [2] = assay: Effect on morphological changes in Trypanosoma brucei bloodstream form assessed as presence of more than one flagellum at 3 mM after 24 hrs by transmission electron microscopy; assay type: functional, organism-based
Method in brief: (§2)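 Parasites exposed 24 h to 3 mM DHA. 10⁸ cells fixed 1 h at 4°C in 2% glutaraldehyde in 0.2 M sodium cacodylate with 0.12 M sucrose, held overnight in buffer, postfixed in 1.5% osmium tetroxide and stained with 0.5% uranyl acetate. Dehydrated in ethanol, cleared in propylene oxide, embedded in Agar 100. Sections stained with 5% uranyl acetate and 0.4% lead citrate for TEM. Rapamycin (5 μM) served as the autophagy positive control.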

Trypanosoma brucei [3] = assay: Induction of apoptosis-like programmed cell death in Trypanosoma brucei bloodstream form assessed as loss of mitochondrial-membrane potential at 3 mM after 24 hrs by TMRE staining; assay type: functional
Method in brief: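 T. brucei MITat 1.2 (EATRO 427) bloodstream forms were grown axenically at 37°C, 5% CO₂ and exposed to DHA for 24 h. Cells at 10⁶/ml were stained with 25 nM TMRE in culture medium for 30 min at 37°C and read at once by flow cytometry. Depolarization control: valinomycin 100 nM. Lower fluorescence signifies lost membrane potential.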

Trypanosoma brucei [4] = assay: Trypanocidal activity against Trypanosoma brucei bloodstream form at 4 mM up to 24 hrs by spectrophotometry; assay type: functional
Method in brief: (§3)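 Proliferation measured in complete medium (33 mM glucose, 15% serum) with a range of DHA concentrations. Cell density followed over 24 h. Triplicate, SD.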

Trypanosoma brucei [5] = assay: Induction of apoptosis-like programmed cell death in Trypanosoma brucei bloodstream form assessed as phosphatidylserine exposure in outer leaflet of plasma membrane at 5 uM after 24 hrs by V-Fluos staining staining; assay type: functional
Trypanosoma brucei [6] = assay: Effect on morphological changes in Trypanosoma brucei bloodstream form assessed as disorder of mitochondrion structure at 3 mM after 24 hrs by transmission electron microscopy; assay type: functional, organism-based; method in brief: as §2
Trypanosoma brucei [7] = assay: Effect on morphological changes in Trypanosoma brucei bloodstream form assessed as presence of kinetoplast at 5 mM after 20 hrs by scanning electron microscopy; assay type: functional, organism-based
Method in brief: (§4)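 Cells grown 20 h with 5 mM DHA. Fixed and stained as for TEM (glutaraldehyde, osmium tetroxide, uranyl acetate), then dehydrated through 50, 75, 95 and 100% ethanol. Critical-point dried and gold-palladium sputter-coated for scanning electron microscopy.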

Trypanosoma brucei [8] = assay: Effect on cell cycle of Trypanosoma brucei bloodstream form assessed as induction of necrosis at 1 mM after 24 hrs using propidium iodide staining by FACS analysis; assay type: functional
Method in brief: (§5)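 Bloodstream forms exposed 24 h at 37°C, 5% CO₂. Cells at 2 × 10⁶/ml incubated 10 min with propidium iodide (5 μg/ml), and uptake read by flow cytometry as a measure of membrane integrity. Digitonin (6 μM) served as the necrosis positive control.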

Trypanosoma brucei [9] = assay: Effect on cell cycle of Trypanosoma brucei bloodstream form assessed as induction of necrosis at 3 mM after 24 hrs using propidium iodide staining by FACS analysis; assay type: functional; method in brief: as §5
Trypanosoma brucei [10] = assay: Effect on cell cycle of Trypanosoma brucei bloodstream form assessed as induction of necrosis at 5 uM after 24 hrs using propidium iodide staining by FACS analysis; assay type: functional
Trypanosoma brucei [11] = assay: Effect on cell cycle of Trypanosoma brucei bloodstream form assessed as induction of necrosis at 4 mM after 24 hrs using propidium iodide staining by FACS analysis; assay type: functional; method in brief: as §5
Trypanosoma brucei [12] = assay: Effect on cell cycle of Trypanosoma brucei bloodstream form assessed as DNA content at 1 mM after 24 hrs using propidium iodide staining by FACS analysis; assay type: functional; method in brief: as §1
Trypanosoma brucei [13] = assay: Induction of apoptosis-like programmed cell death in Trypanosoma brucei bloodstream form assessed as increase in intracellular reactive oxygen species production at 2 mM after 24 hrs by FACS analysis; assay type: functional
Method in brief: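 Bloodstream-form T. brucei MITat 1.2 (VSG 221, strain EATRO 427) were grown axenically at 37°C, 5% CO₂ and exposed to DHA for 24 h. Control and treated cells were then loaded with 10 μM dichlorofluorescein diacetate for 1 h at 37°C. Intracellular fluorescence intensity was read by flow cytometry.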

Trypanosoma brucei [14] = assay: Effect on morphological changes in Trypanosoma brucei bloodstream form assessed as presence of atypical combination of number of nucleus at 5 mM after 20 hrs by scanning electron microscopy; assay type: functional, organism-based; method in brief: as §4
Trypanosoma brucei [15] = assay: Effect on morphological changes in Trypanosoma brucei bloodstream form assessed as presence of myelin-like structures at 3 mM after 24 hrs by transmission electron microscopy; assay type: functional, organism-based; method in brief: as §2
Trypanosoma brucei [16] = assay: Effect on morphological changes in Trypanosoma brucei bloodstream form assessed as increase in autophagic vaculoe structures at 3 mM after 24 hrs by transmission electron microscopy; assay type: functional, organism-based; method in brief: as §2
Trypanosoma brucei [17] = assay: Effect on morphological changes in Trypanosoma brucei bloodstream form assessed as increase in cell size after 24 hrs using DAPI staining by phase-contrast microscopy; assay type: functional, organism-based
Trypanosoma brucei [18] = assay: Trypanocidal activity against Trypanosoma brucei bloodstream form assessed as decrease in cell density after 24 hrs by spectrophotometry; assay type: functional, organism-based; method in brief: as §3
Trypanosoma brucei [19] = assay: Effect on morphological changes in Trypanosoma brucei bloodstream form assessed as presence of more than one flagellum after 24 hrs using DAPI staining by phase-contrast microscopy; assay type: functional, organism-based
Method in brief: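 Bloodstream forms (MITat 1.2, EATRO 427) grown 24 h with or without DHA. Aliquots washed twice in PBS, resuspended, placed on slides and fixed with methanol. Stained 5 min with DAPI (0.1 μg/ml final), then washed. Phase-contrast and fluorescence images scored for nucleus/kinetoplast numbers (1N1K, 1N2K, 2N2K, 2N1K, abnormal). n = 4, Student's t test, SD.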

Trypanosoma brucei [20] = assay: Effect on morphological changes in Trypanosoma brucei bloodstream form assessed as increase in cell size at 5 mM after 20 hrs by scanning electron microscopy; assay type: functional, organism-based; method in brief: as §4
Trypanosoma brucei [21] = assay: Effect on morphological changes in Trypanosoma brucei bloodstream form assessed as dilation of mitochondrion membrane at 3 mM after 24 hrs by transmission electron microscopy; assay type: functional, organism-based; method in brief: as §2
Trypanosoma brucei [22] = assay: Effect on morphological changes in Trypanosoma brucei bloodstream form assessed as presence of one or two nucleus at 3 mM after 24 hrs by transmission electron microscopy; assay type: functional, organism-based; method in brief: as §2
Trypanosoma brucei [23] = assay: Trypanocidal activity against Trypanosoma brucei bloodstream form assessed as decrease in cell viability at 1 mM up to 40 mins by spectrophotometry; assay type: functional, organism-based
Method in brief: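 Viability as a carbon source. Bloodstream forms incubated in basic medium lacking glucose and serum: unsupplemented, with 1 mM glucose, or with 1 mM DHA. Cell density and motility followed over time. Triplicate, SD.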

Trypanosoma brucei [24] = assay: Induction of apoptosis-like programmed cell death in Trypanosoma brucei bloodstream form assessed as phosphatidylserine exposure in outer leaflet of plasma membrane at 4 mM after 24 hrs by V-Fluos staining staining; assay type: functional
Method in brief: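 After 24 h DHA exposure of axenic bloodstream-form T. brucei MITat 1.2 (EATRO 427; 37°C, 5% CO₂), cells were washed in HEPES buffer (10 mM, pH 7.4, 140 mM NaCl, 5 mM CaCl₂). They were then stained with annexin V-Fluos for 15 min at 4°C and analysed by flow cytometry.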

With `O=C(CO)CO` [DIHYDROXYACETONE] the Activity (Trypanosoma brucei [1]) was 8%, the Activity (Trypanosoma brucei [2]) was “Active” and the Activity (Trypanosoma brucei [3]) was 12.3%. For the same compound, the Activity (Trypanosoma brucei [4]) was 100%, the Activity (Trypanosoma brucei [5]) was 35.8% and the Activity (Trypanosoma brucei [6]) was “Active”. The Activity (Trypanosoma brucei [7]) was “inactive”, the Activity (Trypanosoma brucei [8]) was 4% and the Activity (Trypanosoma brucei [9]) was 9.9%. It also gave an Activity (Trypanosoma brucei [10]) of 4.5%, an Activity (Trypanosoma brucei [11]) of 12.9% and an Activity (Trypanosoma brucei [12]) of 4.5%. The Activity (Trypanosoma brucei [13]) was 10.6%, the Activity (Trypanosoma brucei [14]) was “inactive” and the Activity (Trypanosoma brucei [15]) was “Active”. The Activity (Trypanosoma brucei [16]) was “Active”, the Activity (Trypanosoma brucei [17]) was “Dose-dependent effect” and the Activity (Trypanosoma brucei [18]) was “Dose-dependent effect”. The Activity (Trypanosoma brucei [19]) was “Dose-dependent effect”, the Activity (Trypanosoma brucei [20]) was “inactive” and the Activity (Trypanosoma brucei [21]) was “Active”. The Activity (Trypanosoma brucei [22]) was “Active”, the Activity (Trypanosoma brucei [23]) was “inactive” and the Activity (Trypanosoma brucei [24]) was 20%.
